Experimental data reported in ChEMBL document CHEMBL1124250, “9-Benzyl-6-(dimethylamino)-9H-purines with antirhinovirus activity” (J Med Chem, 1988).
pIC50: −log10 of the molar value. Values belong to the molecule of their own block, whether it stands above or below them.

Key:
rhinovirus A1B [1] = assay: In vitro activity against Rhinovirus type 1B by plaque inhibition assay.; assay type: functional, organism-based, Enterovirus; conditions: Rhinovirus A
rhinovirus A1B [2] = assay: In vitro activity against rhinovirus type 1B was determined by plaque inhibition assay; - = Inactive at 50 ug/disk; assay type: functional, organism-based, Enterovirus
Procedure, shortened: (§1)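 Rhinovirus 1B plaque inhibition run on M-HeLa cell monolayers, with compound applied on disks at 50 µg/disk. Compounds active or slightly active at this level went on to a plaque reduction assay for the 50% inhibitory concentration.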

rhinovirus A1B [3] = assay: In vitro activity against rhinovirus type 1B was determined by plaque inhibition assay; Inactive at 50 ug/disk, T=Toxic; assay type: functional, organism-based, Enterovirus; procedure, shortened: as §1
Enterovirus [4] = assay: Inhibitory concentration measured against Rhinovirus serotype 21; assay type: functional, organism-based
Enterovirus [5] = assay: Percent inhibition of plaque formation of Rhinovirus serotype 29 was measured at 2.5 uM of the compound; assay type: functional
Enterovirus [6] = assay: Inhibitory concentration measured against Rhinovirus serotype 3; assay type: functional, organism-based
Enterovirus [7] = assay: Inhibitory concentration measured against Rhinovirus serotype 30; assay type: functional, organism-based
Enterovirus [8] = assay: Percent inhibition of plaque formation of Rhinovirus serotype 31 was measured at 2.5 uM of the compound; assay type: functional
Enterovirus [9] = assay: Inhibitory concentration measured against Rhinovirus serotype 12; assay type: functional, organism-based
Enterovirus [10] = assay: Percent inhibition of plaque formation of Rhinovirus serotype 13 was measured at 5 uM of the compound; assay type: functional
Enterovirus [11] = assay: Percent inhibition of plaque formation of Rhinovirus serotype 15 was measured at 2.5 uM of the compound; assay type: functional
Enterovirus [12] = assay: Percent inhibition of plaque formation of Rhinovirus serotype 18 was measured at 5 uM of the compound; assay type: functional
Enterovirus [13] = assay: Inhibitory concentration measured against Rhinovirus serotype 1A; assay type: functional, organism-based
Enterovirus [14] = assay: Inhibitory concentration measured against Rhinovirus serotype 1B; assay type: functional, organism-based
Enterovirus [15] = assay: Inhibitory concentration measured against Rhinovirus serotype 2; assay type: functional, organism-based
Enterovirus [16] = assay: Inhibitory concentration measured against Rhinovirus serotype 4; assay type: functional, organism-based
Enterovirus [17] = assay: Inhibitory concentration measured against Rhinovirus serotype 5; assay type: functional, organism-based
Enterovirus [18] = assay: Inhibitory concentration measured against Rhinovirus serotype 8; assay type: functional, organism-based
Enterovirus [19] = assay: Inhibitory concentration measured against Rhinovirus serotype 9; assay type: functional, organism-based
Enterovirus [20] = assay: Inhibitory concentration measured against Rhinovirus serotype 19; assay type: functional, organism-based
Enterovirus [21] = assay: Percent inhibition of plaque formation of Rhinovirus serotype 14 was measured at 2.5 uM of the compound; assay type: functional
Enterovirus [22] = assay: Inhibitory concentration measured against Rhinovirus serotype 29; assay type: functional, organism-based
Enterovirus [23] = assay: Inhibitory concentration measured against Rhinovirus serotype 31; assay type: functional, organism-based
Enterovirus [24] = assay: Inhibitory concentration measured against Rhinovirus serotype 13; assay type: functional, organism-based
Enterovirus [25] = assay: Inhibitory concentration measured against Rhinovirus serotype 14; assay type: functional, organism-based
Enterovirus [26] = assay: Inhibitory concentration measured against Rhinovirus serotype 16; assay type: functional, organism-based
Enterovirus [27] = assay: Inhibitory concentration measured against Rhinovirus serotype 18; assay type: functional, organism-based
Enterovirus [28] = assay: Inhibitory concentration measured against Rhinovirus serotype 15; assay type: functional, organism-based
Enterovirus [29] = assay: Percent inhibition of plaque formation of Rhinovirus serotype 18 was measured at 4 uM of the compound; assay type: functional
Enterovirus [30] = assay: Percent inhibition of plaque formation of Rhinovirus serotype 8 was measured at 4 uM of the compound; assay type: functional

Compound: CN(C)c1ncnc2c1ncn2Cc1cccc(C(F)(F)F)c1
pIC50 (rhinovirus A1B [1]): 4.71

Compound: CN(C)c1ncnc2c1ncn2Cc1cccc(Cl)c1
pIC50 (rhinovirus A1B [1]): 4.52

Compound: CN(C)c1ncnc2c1ncn2Cc1ccc(OCc2ccccc2)cc1
IC50 (rhinovirus A1B [2]): Not Active

Compound: CN(C)c1ncnc2c1ncn2Cc1cccc(F)c1
pIC50 (rhinovirus A1B [1]): 4.64

Compound: CN(C)c1ncnc2c1ncn2Cc1cccc([N+](=O)[O-])c1
IC50 (rhinovirus A1B [2]): Not Active

Compound: CN(C)c1nc(Cl)nc2c1ncn2Cc1cccc(OCc2ccccc2)c1
IC50 (rhinovirus A1B [3]): Toxic

Compound: CN(C)c1ncnc2c1ncn2Cc1cccc(NC(=O)C(N)Cc2ccccc2)c1 (configuration not stated)
pIC50 (rhinovirus A1B [1]): 4.77

Compound: CN(C)c1ncnc2c1ncn2Cc1ccc([N+](=O)[O-])cc1
IC50 (rhinovirus A1B [2]): Not Active

Compound: CN(C)c1ncnc2c1ncn2Cc1cccc(I)c1
pIC50 (rhinovirus A1B [1]): 5.17

Compound: CN(C)c1ncnc2c1ncn2Cc1cccc(N)c1
pIC50 (rhinovirus A1B [1]): 4.30

Compound: CN(C)c1ncnc2c1ncn2Cc1ccc(Cl)cc1
pIC50 (rhinovirus A1B [1]): < 4.60

Compound: CN(C)c1ncnc2c1ncn2Cc1cccc(Br)c1
pIC50 (rhinovirus A1B [1]): 4.84

Compound: CN(C)c1ncnc2c1ncn2Cc1ccc(O)cc1
pIC50 (rhinovirus A1B [1]): 4.47

Compound: Cc1cccc(Cn2cnc3c(N(C)C)ncnc32)c1
pIC50 (rhinovirus A1B [1]): 4.49

Compound: CN(C)c1ncnc2c1ncn2Cc1cccc(C#N)c1
IC50 (rhinovirus A1B [2]): Not Active

Compound: CN(C)c1ncnc2c1ncn2Cc1cccc(O)c1
IC50 (rhinovirus A1B [2]): Not Active

Compound: CC(=O)Nc1ccc(Cn2cnc3c(N(C)C)ncnc32)cc1
IC50 (rhinovirus A1B [2]): Not Active

Compound: CN(C)c1ncnc2c1ncn2Cc1ccc(F)cc1
IC50 (rhinovirus A1B [2]): Not Active

Compound: Cc1ccc(Cn2cnc3c(N(C)C)ncnc32)cc1
pIC50 (rhinovirus A1B [1]): 5.07

Compound: CN(C)c1ncnc2c1ncn2Cc1ccc(C#N)cc1
IC50 (rhinovirus A1B [2]): Not Active

Compound: CN(C)c1ncnc2c1ncn2Cc1cccc(OCc2ccccc2)c1
pIC50 (rhinovirus A1B [1]): 4.89

Compound: CN(C)c1nc(Cl)nc2c1ncn2Cc1cccc(N)c1
pIC50 (rhinovirus A1B [1]): 4.89

Compound: COc1ccc(Cn2cnc3c(N(C)C)ncnc32)cc1
pIC50 (rhinovirus A1B [1]): 4.42

Compound: CN(C)c1ncnc2c1ncn2Cc1ccc(N)cc1
IC50 (rhinovirus A1B [2]): Not Active

Compound: CN(C)c1ncnc2c1ncn2Cc1cc(Cl)cc(Cl)c1
pIC50 (rhinovirus A1B [1]): 5.34

Compound: COc1cccc(Cn2cnc3c(N(C)C)ncnc32)c1
pIC50 (rhinovirus A1B [1]): 4.30

Compound: CN(C)c1ncnc2c1ncn2Cc1ccccc1
pIC50 (rhinovirus A1B [1]): 4.48

Continued by rising pIC50 (rhinovirus A1B [1]), values first:

pIC50 (rhinovirus A1B [1]): 5.60
Compound: CN(C)c1ncnc2c1ncn2Cc1ccc(Cl)c(Cl)c1

pIC50 (rhinovirus A1B [1]): 5.70
Compound: COc1cccc(Cn2cnc3c(N(C)C)nc(Cl)nc32)c1

pIC50 (rhinovirus A1B [1]): 5.96
Compound: CN(C)c1nc(Cl)nc2c1ncn2Cc1ccc2ccccc2c1

pIC50 (rhinovirus A1B [1]): 6.09
Compound: CN(C)c1nc(Cl)nc2c1ncn2Cc1ccccc1

pIC50 (rhinovirus A1B [1]): 6.15
Compound: COc1ccc(Cn2cnc3c(N(C)C)nc(Cl)nc32)cc1

pIC50 (rhinovirus A1B [1]): 6.22
Compound: Cc1cccc(Cn2cnc3c(N(C)C)nc(Cl)nc32)c1

pIC50 (rhinovirus A1B [1]): 6.23
Compound: CN(C)c1nc(Cl)nc2c1ncn2Cc1cccc(Cl)c1

pIC50 (rhinovirus A1B [1]): 6.29
Compound: CN(C)c1nc(Cl)nc2c1ncn2Cc1ccc([N+](=O)[O-])cc1

pIC50 (rhinovirus A1B [1]): 6.36
Compound: CN(C)c1nc(Cl)nc2c1ncn2Cc1ccc(C(C)(C)C)cc1

pIC50 (rhinovirus A1B [1]): 6.44
Compound: CN(C)c1nc(Cl)nc2c1ncn2Cc1cccc(I)c1

pIC50 (rhinovirus A1B [1]): 6.49
Compound: CN(C)c1nc(Cl)nc2c1ncn2Cc1ccc(Cl)c(Cl)c1

pIC50 (rhinovirus A1B [1]): 6.52
Compound: CN(C)c1nc(Cl)nc2c1ncn2Cc1ccc(N)cc1

pIC50 (Enterovirus [4]): < 5.30
pIC50 (Enterovirus [6]): 5.51
pIC50 (Enterovirus [7]): < 5.60
pIC50 (Enterovirus [9]): 5.27
pIC50 (Enterovirus [13]): 5.52
pIC50 (Enterovirus [14]): 6.92
pIC50 (Enterovirus [15]): 5.60
pIC50 (Enterovirus [16]): < 5.60
pIC50 (Enterovirus [17]): 5.28
pIC50 (Enterovirus [18]): 5.35
pIC50 (Enterovirus [19]): 5.68
pIC50 (rhinovirus A1B [1]): 6.92
pIC50 (Enterovirus [20]): < 5.30
Compound: CN(C)c1nc(Cl)nc2c1ncn2Cc1ccc(Cl)cc1
Inhibition (Enterovirus [5]): 31%
Inhibition (Enterovirus [8]): 42%
Inhibition (Enterovirus [10]): 12%
Inhibition (Enterovirus [11]): 40%
Inhibition (Enterovirus [12]): 35%
Inhibition (Enterovirus [21]): 32%

pIC50 (Enterovirus [4]): 5.25
pIC50 (Enterovirus [22]): < 5.30
pIC50 (Enterovirus [6]): 5.14
pIC50 (Enterovirus [23]): 5.80
pIC50 (Enterovirus [9]): 5.27
pIC50 (Enterovirus [24]): 5.64
pIC50 (Enterovirus [25]): 5.15
pIC50 (Enterovirus [26]): 6.00
pIC50 (Enterovirus [27]): 5.40
pIC50 (Enterovirus [13]): 6.92
pIC50 (Enterovirus [14]): 7.10
pIC50 (Enterovirus [15]): 4.96
pIC50 (Enterovirus [16]): 5.34
pIC50 (Enterovirus [17]): 5.21
pIC50 (Enterovirus [18]): 4.89
pIC50 (Enterovirus [19]): 5.70
pIC50 (rhinovirus A1B [1]): 7.10
pIC50 (Enterovirus [20]): 4.85
pIC50 (Enterovirus [28]): 5.46
Compound: Cc1ccc(Cn2cnc3c(N(C)C)nc(Cl)nc32)cc1

pIC50 (Enterovirus [4]): 5.10
pIC50 (Enterovirus [22]): 6.52
pIC50 (Enterovirus [6]): 5.40
pIC50 (Enterovirus [7]): 5.40
pIC50 (Enterovirus [23]): 5.46
pIC50 (Enterovirus [9]): 5.15
pIC50 (Enterovirus [24]): 5.31
pIC50 (Enterovirus [25]): 5.48
pIC50 (Enterovirus [26]): 6.70
pIC50 (Enterovirus [13]): 6.30
pIC50 (Enterovirus [14]): 7.10
pIC50 (Enterovirus [15]): 5.55
pIC50 (Enterovirus [16]): 5.40
pIC50 (Enterovirus [17]): 5.25
pIC50 (Enterovirus [19]): 6.40
pIC50 (rhinovirus A1B [1]): 7.10
pIC50 (Enterovirus [20]): 5.34
pIC50 (Enterovirus [28]): 5.41
Compound: CCc1ccc(Cn2cnc3c(N(C)C)nc(Cl)nc32)cc1
Inhibition (Enterovirus [29]): 42%
Inhibition (Enterovirus [30]): 30%

pIC50 (Enterovirus [22]): 6.30
pIC50 (Enterovirus [6]): 5.15
pIC50 (Enterovirus [7]): 5.10
pIC50 (Enterovirus [23]): 5.40
pIC50 (Enterovirus [9]): 5.47
pIC50 (Enterovirus [24]): 5.24
pIC50 (Enterovirus [25]): 5.23
pIC50 (Enterovirus [26]): 6.70
pIC50 (Enterovirus [27]): 5.37
pIC50 (Enterovirus [13]): > 6.00
pIC50 (Enterovirus [14]): 7.15
pIC50 (Enterovirus [15]): 5.92
pIC50 (Enterovirus [16]): 5.21
pIC50 (Enterovirus [17]): 5.10
pIC50 (Enterovirus [18]): 5.22
pIC50 (Enterovirus [19]): > 6.00
pIC50 (rhinovirus A1B [1]): 7.15
pIC50 (Enterovirus [20]): 5.15
pIC50 (Enterovirus [28]): 5.35
Compound: CC(C)c1ccc(Cn2cnc3c(N(C)C)nc(Cl)nc32)cc1

pIC50 (rhinovirus A1B [1]): 7.40
Compound: CC(C)S(=O)(=O)n1c(N)nc2ccc(/C(=N/O)c3ccccc3)cc21 [ENVIROXIME]
